{
  "source": "ChEMBL document CHEMBL5244249",
  "about": "“Discovery of tofacitinib derivatives as orally active antitumor agents based on the scaffold hybridization strategy” (Eur J Med Chem, 2020)",
  "key": {"MGC-803 [1]": {"test_system": "MGC-803", "assay": "Induction of apoptosis in human MGC-803 cells assessed as total apoptotic cells at 10 uM incubated for 24 hrs by Annexin V-FITC/PI staining based flow cytometric analysis (reference value: 7.7 %)", "format": "functional"}, "MGC-803 [2]": {"test_system": "MGC-803", "assay": "Induction of apoptosis in human MGC-803 cells assessed as early apoptotic cells at 7.5 uM incubated for 24 hrs by Annexin V-FITC/PI staining based flow cytometric analysis (reference value: 3.9 %)", "format": "functional"}, "MGC-803 [3]": {"test_system": "MGC-803", "assay": "Induction of mitochondrial dysfunction in human MGC-803 cells assessed as increase in ratio of green to red fluorescence intensity at 10 uM incubated for 24 hrs by JC-1 staining based fluorescence microscopic analysis", "format": "functional"}, "MGC-803 [4]": {"test_system": "MGC-803", "assay": "Induction of mitochondrial dysfunction in human MGC-803 cells assessed as downregulation of procaspase-3 expression at 5 to 10 uM incubated for 24 hrs by Western blot analysis", "format": "functional, cell-based", "settings": "dose 5-10 µM", "method_in_brief": "(§1)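 Western blot of caspase 9, 3, 7, PARP and γH2A.X in MGC-803 lysates after 24 h exposure to 5, 7.5 or 10 μM; band quantitation; mean ± SD from three independent experiments.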"}, "[5]": {"assay": "Activation of MAPK pathway in human MGC-803 cells assessed as change in JNK total expression at 5 to 10 uM incubated for 24 hrs by Western blot analysis", "format": "cell-based", "settings": "dose 5-10 µM"}, "MGC-803 [6]": {"test_system": "MGC-803", "assay": "Induction of apoptosis in human MGC-803 cells assessed as late apoptotic cells at 10 uM incubated for 24 hrs by Annexin V-FITC/PI staining based flow cytometric analysis (reference value: 3.8 %)", "format": "functional"}, "[7]": {"assay": "Toxicity in SCID mouse xenografted with human MGC-803 cells assessed as effect on liver at 12.5 to 25 mg/kg, IG administered for 21 days by H&E staining based histopathological analysis", "format": "organism-based", "settings": "in vivo, po, 504 h, dose 12.5-25 mg/kg, time 21 day", "method_in_brief": "(§2)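 SCID mice bearing subcutaneous MGC-803 xenografts (right side) dosed with 12.5 or 25 mg/kg over 21 days, 0.5% CMC-Na vehicle as control; body weight and tumor size monitored periodically; major organs examined histopathologically at end; means ± SD.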"}, "MGC-803 [8]": {"test_system": "MGC-803", "assay": "Induction of apoptosis in human MGC-803 cells assessed as late apoptotic cells at 7.5 uM incubated for 24 hrs by Annexin V-FITC/PI staining based flow cytometric analysis (reference value: 3.8 %)", "format": "functional"}, "MGC-803 [9]": {"test_system": "MGC-803", "assay": "Inhibition of cell migration in human MGC-803 cells incubated for 24 hrs by wound healing assay", "format": "functional, cell-based", "settings": "dose 5-10 µM", "method_in_brief": "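Wound-healing scratch assay in MGC-803 monolayers; 24 h exposure to 0, 5, 7.5 or 10 μM; migration quantified; three independent experiments, mean ± SD.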"}, "MGC-803 [10]": {"test_system": "MGC-803", "assay": "Cell cycle arrest in human MGC-803 cells assessed as G0/G1 phase cells at 5 uM incubated for 24 hrs by RNase/PI staining based flow cytometric analysis (reference value: 54.99%)", "format": "functional"}, "[11]": {"assay": "Toxicity in SCID mouse xenografted with human MGC-803 cells assessed as effect on body weight at 12.5 to 25 mg/kg, IG administered for 21 days", "format": "organism-based", "settings": "in vivo, po, 504 h, dose 12.5-25 mg/kg, time 21 day", "method_in_brief": "as §2"}, "[12]": {"assay": "Selectivity index, ratio of IC50 for cytotoxicity against human GES1 cells to IC50 for antiproliferative activity against human MGC-803 cells", "format": "toxicity, cell-based", "settings": "GES1 cells and MGC-803 cells, read-out: Ratio IC50"}, "[13]": {"assay": "Toxicity in SCID mouse xenografted with human MGC-803 cells assessed as effect on kidney at 12.5 to 25 mg/kg, IG administered for 21 days by H&E staining based histopathological analysis", "format": "organism-based", "settings": "in vivo, po, 504 h, dose 12.5-25 mg/kg, time 21 day", "method_in_brief": "as §2"}, "MGC-803 [14]": {"test_system": "MGC-803", "assay": "Induction of apoptosis in human MGC-803 cells assessed as viable cells at 5 uM incubated for 24 hrs by Annexin V-FITC/PI staining based flow cytometric analysis (reference value: 90.3 %)", "format": "functional", "settings": "read-out: Activity"}, "MGC-803 [15]": {"test_system": "MGC-803", "assay": "Induction of apoptosis in human MGC-803 cells assessed as total apoptotic cells at 10 uM incubated for 48 hrs by Annexin V-FITC/PI staining based flow cytometric analysis relative to control", "format": "functional"}, "BGC-823": {"test_system": "BGC-823", "assay": "Antiproliferative activity against human BGC-823 cells assessed as inhibition of cell growth incubated for 72 hrs by MTT assay", "format": "functional, cell-based", "settings": "BGC-823, 72 h", "method_in_brief": "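Antiproliferative screen in gastric cancer lines MGC-803, HGC-27 and BGC-823 by MTT assay; IC50 reported as mean ± SD.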"}, "MGC-803 [16]": {"test_system": "MGC-803", "assay": "Induction of apoptosis in human MGC-803 cells assessed as increase in Bax protein expression at 5 to 10 uM incubated for 24 hrs by Western blot analysis", "format": "functional, cell-based", "settings": "dose 5-10 µM", "method_in_brief": "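After 24 h exposure of MGC-803 cells, Bcl-2, Mcl-1, Bax and cytochrome c release assessed by Western blot with band quantitation; mean ± SD from three independent experiments.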"}, "MGC-803 [17]": {"test_system": "MGC-803", "assay": "Induction of mitochondrial dysfunction in human MGC-803 cells assessed as upregulation of cleaved caspase-9 expression at 5 to 10 uM incubated for 24 hrs by Western blot analysis", "format": "functional, cell-based", "settings": "dose 5-10 µM", "method_in_brief": "as §1"}, "MGC-803 [18]": {"test_system": "MGC-803", "assay": "Cell cycle arrest in human MGC-803 cells assessed as G2/M phase cells at 5 uM incubated for 24 hrs by RNase/PI staining based flow cytometric analysis (reference value: 15.11%)", "format": "functional"}, "MGC-803 [19]": {"test_system": "MGC-803", "assay": "Induction of apoptosis in human MGC-803 cells assessed as necrotic cells at 10 uM incubated for 24 hrs by Annexin V-FITC/PI staining based flow cytometric analysis (reference value: 2.0 %)", "format": "functional"}, "MGC-803 [20]": {"test_system": "MGC-803", "assay": "Induction of apoptosis in human MGC-803 cells assessed as necrotic cells at 7.5 uM incubated for 24 hrs by Annexin V-FITC/PI staining based flow cytometric analysis (reference value: 2.0 %)", "format": "functional"}, "MGC-803 [21]": {"test_system": "MGC-803", "assay": "Induction of apoptosis in human MGC-803 cells assessed as cell debris at 5 to 10 uM incubated for 24 hrs by Hoechst 33342 staining based fluorescence microscopic analysis", "format": "functional", "settings": "dose 5-10 µM", "method_in_brief": "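MGC-803 cells exposed to 0, 5, 7.5 or 10 μM; cell morphology imaged and nuclear morphology examined by staining. Mean ± SD, three independent experiments.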"}, "MGC-803 [22]": {"test_system": "MGC-803", "assay": "Induction of apoptosis in human MGC-803 cells assessed as early apoptotic cells at 10 uM incubated for 24 hrs by Annexin V-FITC/PI staining based flow cytometric analysis (reference value: 3.9 %)", "format": "functional"}, "[23]": {"assay": "Activation of MAPK pathway in human MGC-803 cells assessed as change in Erk5 total expression at 5 to 10 uM incubated for 24 hrs by Western blot analysis", "format": "cell-based", "settings": "dose 5-10 µM"}, "[24]": {"assay": "Activation of MAPK pathway in human MGC-803 cells assessed as increase in phosphorylated JNK expression at 5 to 10 uM incubated for 24 hrs by Western blot analysis", "format": "cell-based", "settings": "filed as activator, dose 5-10 µM"}, "MGC-803 [25]": {"test_system": "MGC-803", "assay": "Induction of mitochondrial dysfunction in human MGC-803 cells assessed as increase in green fluorescence intensity at 5 uM incubated for 24 hrs by JC-1 staining based fluorescence microscopic analysis (reference value: 9.9%)", "format": "functional"}, "[26]": {"assay": "Activation of MAPK pathway in human MGC-803 cells assessed as change in phosphorylated Erk5 expression at 5 to 10 uM incubated for 24 hrs by Western blot analysis", "format": "cell-based", "settings": "dose 5-10 µM"}, "MGC-803 [27]": {"test_system": "MGC-803", "assay": "Induction of mitochondrial dysfunction in human MGC-803 cells assessed as increase in ratio of green to red fluorescence intensity incubated for 24 hrs by JC-1 staining based fluorescence microscopic analysis", "format": "functional, cell-based", "settings": "dose 5-10 µM"}},
  "note": "Activity calls are given as the source filed them. The calls are words filed in the database; no cut-off is given here.",
  "data": [
    {"smiles": "Cc1cc(N2CC[C@@H](C)[C@@H](N(C)c3ncnc4[nH]ccc34)C2)n2nc(SCc3ccc(C(F)(F)F)cc3)nc2n1", "values": [
      {"measurement": "Activity", "setting": "MGC-803 [1]", "result": 40.7, "unit": "%"},
      {"measurement": "Activity", "setting": "MGC-803 [2]", "result": 11.5, "unit": "%"},
      {"measurement": "Ratio", "setting": "MGC-803 [3]", "result": "<=8.73"},
      {"measurement": "Activity", "setting": "MGC-803 [4]", "result": "Active"},
      {"measurement": "Activity", "setting": "[5]", "result": "inactive"},
      {"measurement": "Activity", "setting": "MGC-803 [6]", "result": 28, "unit": "%"},
      {"measurement": "Activity", "setting": "[7]", "result": "Non-Toxic"},
      {"measurement": "Activity", "setting": "MGC-803 [8]", "result": 15.8, "unit": "%"},
      {"measurement": "inhibition", "setting": "MGC-803 [9]", "result": "Dose-Dependent Effect"},
      {"measurement": "Activity", "setting": "MGC-803 [10]", "result": 56.93, "unit": "%"},
      {"measurement": "Activity", "setting": "[11]", "result": "Non-Toxic"},
      {"measurement": "selectivity ratio", "setting": "[12]", "result": 6.5},
      {"measurement": "Activity", "setting": "[13]", "result": "Non-Toxic"},
      {"measurement": "viability at 5 µM", "setting": "MGC-803 [14]", "result": 81.7, "unit": "%"},
      {"measurement": "Activity", "setting": "MGC-803 [15]", "result": 82.1, "unit": "%"},
      {"measurement": "IC50", "setting": "BGC-823", "result": 23.3, "unit": "µM"},
      {"measurement": "Activity", "setting": "MGC-803 [16]", "result": "Active"},
      {"measurement": "Activity", "setting": "MGC-803 [17]", "result": "Active"},
      {"measurement": "Activity", "setting": "MGC-803 [18]", "result": 10.78, "unit": "%"},
      {"measurement": "Activity", "setting": "MGC-803 [19]", "result": 2.2, "unit": "%"},
      {"measurement": "Activity", "setting": "MGC-803 [20]", "result": 3.5, "unit": "%"},
      {"measurement": "Activity", "setting": "MGC-803 [21]", "result": "Active"},
      {"measurement": "Activity", "setting": "MGC-803 [22]", "result": 12.7, "unit": "%"},
      {"measurement": "Activity", "setting": "[23]", "result": "inactive"},
      {"measurement": "Activity", "setting": "[24]", "result": "Active"},
      {"measurement": "Activity", "setting": "MGC-803 [25]", "result": 27.7, "unit": "%"},
      {"measurement": "Activity", "setting": "[26]", "result": "inactive"},
      {"measurement": "Activity", "setting": "MGC-803 [27]", "result": "Dose-Dependent Effect"}
    ]}
  ]
}
